Results as given in ChEMBL document CHEMBL4190344, “Synthesis of substituted phenanthrene-9-benzimidazole conjugates: Cytotoxicity evaluation and apoptosis inducing studies” (Eur J Med Chem, 2017).
pIC50: −log10 of the molar value. Active and inactive are the calls of the source. The rule behind the calls is not given here.

Tests used:
PC-3 [1] = test: Induction of apoptosis in human PC3 cells assessed as necrotic cells level at 2.5 uM incubated for 24 hrs by annexin V-FITC/propidium iodide dual staining based flow cytometry (reference value: 0.59%); format: functional
Summary of the method: (§1)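 PC-3 cells were grown 24 h, then treated 24 h at 2.5, 5.0 or 10 µM. Cells were trypsinised, washed twice in ice-cold PBS and stained in binding buffer with Annexin V-FITC followed by propidium iodide at room temperature in the dark. 10,000 cells per sample were run on a flow cytometer, with quadrants scored as live, early apoptotic, late apoptotic or necrotic.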

PC-3 [2] = test: Cell cycle arrest in human PC3 cells assessed as accumulation at G0/G1 phase at 2.5 uM incubated for 24 hrs by propidium iodide staining based flow cytometry (reference value: 56.67%); format: functional
Calf thymus DNA = test: Binding affinity to calf thymus DNA assessed as increase in relative viscosity of DNA-compound complex at 5 uM by viscometry; format: nucleic-acid assay; settings: Bos taurus
Summary of the method: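 Viscosity titration of test compound (5 µM) into CT-DNA (50 µM) in 100 mM Tris-HCl pH 7.0. Rolling-ball viscometer, ball fall time read at angles of 20° to 70°, Peltier-held temperature, viscosity calculated at 25 °C.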

PC-3 [3] = test: Induction of mitochondrial membrane potential loss in human PC3 cells assessed as JC1 aggregate level at 5 uM incubated for 24 hrs by JC1 staining based flow cytometry (reference value: 76.94%); format: functional
PC-3 [4] = test: Induction of apoptosis in human PC3 cells assessed as late apoptotic cells level at 2.5 uM incubated for 24 hrs by annexin V-FITC/propidium iodide dual staining based flow cytometry (reference value: 10.92%); format: functional; summary of the method: as §1
PC-3 [5] = test: Induction of mitochondrial membrane potential loss in human PC3 cells assessed as JC1 aggregate level at 2.5 uM incubated for 24 hrs by JC1 staining based flow cytometry (reference value: 76.94%); format: functional
PC-3 [6] = test: Induction of apoptosis in human PC3 cells assessed as viable cells level at 10 uM incubated for 24 hrs by annexin V-FITC/propidium iodide dual staining based flow cytometry (reference value: 76.73%); format: functional; summary of the method: as §1
PC-3 [7] = test: Induction of mitochondrial membrane potential loss in human PC3 cells incubated for 24 hrs by JC1 staining based flow cytometry (reference value: 76.94%); format: functional, cell-based
PC-3 [8] = test: Induction of mitochondrial membrane potential loss in human PC3 cells assessed as JC1 aggregate level at 10 uM incubated for 24 hrs by JC1 staining based flow cytometry (reference value: 76.94%); format: functional
PC-3 [9] = test: Cell cycle arrest in human PC3 cells assessed as accumulation at S phase at 5 uM incubated for 24 hrs by propidium iodide staining based flow cytometry (reference value: 13.92%); format: functional
MDA-MB-453 = test: Cytotoxicity in human MDA-MB-453 cells incubated for 48 hrs by MTT assay; format: functional, cell-based; settings: MDA-MB-453, 48 h
Summary of the method: (§2)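 Cells (1 × 10^4/well) were seeded in medium with 10% FBS and left 24 h at 37 °C. Compound diluted in medium was then added, alongside a vehicle control, for 48 h. MTT (5 mg/mL stock) was added for 4 h, formazan dissolved in DMSO and absorbance read at 570 nm. IC50 taken as the concentration giving 50% inhibition.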

PC-3 [10] = test: Induction of cell death in human PC3 cells assessed as induction of chromatin condensation at 10 uM incubated for 48 hrs by acridine orange and ethidium bromide staining based fluorescence microscopy; format: functional
Summary of the method: (§3)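 PC-3 cells (1 × 10^6 cells/mL) were treated with compound and kept 48 h at 37 °C, 5% CO2. Acridine orange and ethidium bromide (10 µg/mL) were added in equal volumes. After 10 min, cells were imaged by fluorescence microscopy (ex 488/em 550 nm, 200×).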

PC-3 [11] = test: Induction of mitochondrial membrane potential loss in human PC3 cells assessed as JC1 monomer level at 5 uM incubated for 24 hrs by JC1 staining based flow cytometry (reference value: 22.8%); format: functional
PC-3 [12] = test: Induction of apoptosis in human PC3 cells assessed as induction of condensed nuclei formation at 2.5 to 10 uM incubated for 48 hrs by DAPI staining based fluorescence microscopy; format: functional, cell-based
Summary of the method: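 Compound-treated PC-3 cells were PBS-washed, permeabilised with 0.1% Tween 20 for 10 min and stained with 1 µM DAPI. Nuclear morphology was viewed by fluorescence microscopy at ex 359/em 461 nm, 200×.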

PC-3 [13] = test: Cell cycle arrest in human PC3 cells assessed as accumulation at G2/M phase at 2.5 uM incubated for 24 hrs by propidium iodide staining based flow cytometry (reference value: 25.96%); format: functional
PC-3 [14] = test: Induction of reactive oxygen species in human PC3 cells at 2.5 to 10 uM pre-incubated with NAC before compound addition for 6 hrs by DCFDA dye based spectrofluorometry; format: functional, cell-based
Summary of the method: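 PC-3 cells (1 × 10^6 cells/mL) adhered overnight, then were treated at 2.5, 5.0 or 10.0 µM. Medium was replaced with DCFDA 10 µM for 30 min in the dark, and fluorescence read by spectrofluorometer at ex 488/em 525 nm. N-acetyl cysteine pretreatment before compound and H2O2 were used as comparisons.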

PC-3 [15] = test: Cell cycle arrest in human PC3 cells assessed as accumulation at G2/M phase at 5 uM incubated for 24 hrs by propidium iodide staining based flow cytometry (reference value: 25.96%); format: functional
DU-145 = test: Cytotoxicity in human DU145 cells incubated for 48 hrs by MTT assay; format: functional, cell-based; settings: DU-145, 48 h; summary of the method: as §2
PC-3 [16] = test: Induction of cell death in human PC3 cells assessed as induction of cell shrinkage at 10 uM incubated for 48 hrs by acridine orange and ethidium bromide staining based fluorescence microscopy; format: functional; summary of the method: as §3
PC-3 [17] = test: Induction of apoptosis in human PC3 cells assessed as late apoptotic cells level at 10 uM incubated for 24 hrs by annexin V-FITC/propidium iodide dual staining based flow cytometry (reference value: 10.92%); format: functional; summary of the method: as §1
PC-3 [18] = test: Induction of apoptosis in human PC3 cells assessed as early apoptotic cells level at 10 uM incubated for 24 hrs by annexin V-FITC/propidium iodide dual staining based flow cytometry (reference value: 11.76%); format: functional; summary of the method: as §1
PC-3 [19] = test: Induction of mitochondrial membrane potential loss in human PC3 cells assessed as JC1 monomer level at 10 uM incubated for 24 hrs by JC1 staining based flow cytometry (reference value: 22.8%); format: functional
HCT-116 = test: Cytotoxicity in human HCT116 cells incubated for 48 hrs by MTT assay; format: functional, cell-based; settings: HCT-116, 48 h
Summary of the method: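 Cells (1 × 10^4/well) were seeded in medium with 10% FBS and left 24 h at 37 °C. Compound diluted in medium was then added, alongside a vehicle control, for 48 h. MTT (5 mg/mL stock) was added for 4 h, formazan dissolved in DMSO and absorbance read at 570 nm.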

PC-3 [20] = test: Cytotoxicity in human PC3 cells incubated for 48 hrs by MTT assay; format: functional, cell-based; settings: PC-3, 48 h; summary of the method: as §2
PC-3 [21] = test: Induction of apoptosis in human PC3 cells assessed as viable cells level at 5 uM incubated for 24 hrs by annexin V-FITC/propidium iodide dual staining based flow cytometry (reference value: 76.73%); format: functional; summary of the method: as §1
BT-549 = test: Cytotoxicity in human BT549 cells incubated for 48 hrs by MTT assay; format: functional, cell-based; settings: BT-549, 48 h; summary of the method: as §2
PC-3 [22] = test: Cell cycle arrest in human PC3 cells assessed as accumulation at G0/G1 phase at 2.10 uM incubated for 24 hrs by propidium iodide staining based flow cytometry (reference value: 106.67%); format: functional

COc1ccc2cc(-c3nc4ccc(F)cc4[nH]3)c3cc(OC)c(OC)cc3c2c1
Activity (PC-3 [1]): 0.21% | Activity (PC-3 [2]): 55.93% | Activity (Calf thymus DNA): Active | Activity (PC-3 [3]): 32.38% | Activity (PC-3 [4]): 24.89% | Activity (PC-3 [5]): 66.43% | Activity (PC-3 [6]): 27.68% | Activity (PC-3 [7]): Dose-dependent effect | Activity (PC-3 [8]): 4.29% | Activity (PC-3 [9]): 14.21% | pIC50 (MDA-MB-453): 5.18 | Activity (PC-3 [10]): Active | Activity (PC-3 [11]): 67.42% | Activity (PC-3 [12]): Active | Activity (PC-3 [13]): 27.8% | Activity (PC-3 [14]): inactive | Activity (PC-3 [15]): 29.78% | pIC50 (DU-145): < 4.70 | Activity (PC-3 [16]): Active | Activity (PC-3 [17]): 49.02% | Activity (PC-3 [18]): 22.94% | Activity (PC-3 [19]): 95.64% | pIC50 (HCT-116): < 4.70 | pIC50 (PC-3 [20]): 5.20 | Activity (PC-3 [21]): 32.12% | pIC50 (BT-549): 4.88 | Activity (PC-3 [22]): 38.61%
